In publication PMC8717358 (Journal of the American Chemical Society, 2021):
Changes are numbered by the printed parent chain. Each block holds one molecule with its values, some of them ahead of it.

Columns and labels:
full-length Med25 = molecular target: T1, full-length Med25 (Homo sapiens, UniProt Q71SY5); test: Cellular thermal shift assay in HeLa cell nuclear extracts; type: cell-based; conditions: 25 μM NA
T1 sequence (Q71SY5 1-747): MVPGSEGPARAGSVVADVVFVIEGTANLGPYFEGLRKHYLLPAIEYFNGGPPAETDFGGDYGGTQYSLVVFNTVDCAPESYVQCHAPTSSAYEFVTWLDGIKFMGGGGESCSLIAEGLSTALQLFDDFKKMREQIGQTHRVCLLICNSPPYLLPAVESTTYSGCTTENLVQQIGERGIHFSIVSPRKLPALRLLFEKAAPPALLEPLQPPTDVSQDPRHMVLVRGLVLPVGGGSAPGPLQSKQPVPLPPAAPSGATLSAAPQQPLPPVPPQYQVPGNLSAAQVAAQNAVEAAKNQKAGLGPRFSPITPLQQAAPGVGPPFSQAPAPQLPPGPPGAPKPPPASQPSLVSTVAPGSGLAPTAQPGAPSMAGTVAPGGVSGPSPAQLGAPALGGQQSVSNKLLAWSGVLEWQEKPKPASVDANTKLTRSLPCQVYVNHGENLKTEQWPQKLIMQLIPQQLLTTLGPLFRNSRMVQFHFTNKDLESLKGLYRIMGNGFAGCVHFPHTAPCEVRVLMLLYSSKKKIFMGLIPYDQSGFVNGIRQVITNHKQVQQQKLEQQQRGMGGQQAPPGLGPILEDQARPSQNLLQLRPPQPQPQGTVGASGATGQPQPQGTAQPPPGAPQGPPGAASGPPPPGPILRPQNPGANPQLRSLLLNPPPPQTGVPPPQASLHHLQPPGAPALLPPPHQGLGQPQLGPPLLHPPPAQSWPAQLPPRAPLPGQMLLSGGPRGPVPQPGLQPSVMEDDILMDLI
Method in brief: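 HeLa cell nuclear extracts were dosed with 25 μM test compound or an equivalent amount of DMSO vehicle. Samples were then heated across a range of temperatures to assess thermal stabilization of Med25.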

MDA-MB-231 cells = test: Isobologram synergy with lapatinib, cell viability assay; type: cell-based; conditions: fixed dose ratios, 2 days, MTT
Med25 ETV5 complex [1] = molecular target: T2, Med25 ETV5 complex (Homo sapiens, UniProt Q71SY5); test: Co-immunoprecipitation of ETV5 with Med25 in HeLa cells; type: cell-based; conditions: 25 μM NA
T2 sequence (Q71SY5 1-747): T1 sequence (Q71SY5 1-747)

[2] = molecular target: T3, Med25 AcID fl-VP16(465–490) (Homo sapiens, UniProt Q71SY5); type: binding
T3 sequence (Q71SY5 389-543 limits assumed): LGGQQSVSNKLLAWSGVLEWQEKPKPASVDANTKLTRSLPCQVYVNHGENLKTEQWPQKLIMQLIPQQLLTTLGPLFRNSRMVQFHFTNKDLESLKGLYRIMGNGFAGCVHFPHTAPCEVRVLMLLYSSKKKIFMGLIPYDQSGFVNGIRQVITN

Med25 AcID [3] = molecular target: T4, Med25 AcID (Homo sapiens, UniProt Q71SY5, K519R); test: Mass spectrometry; type: binding; conditions: Med25 K519R mutant
T4 sequence (Q71SY5 394-543 K519R): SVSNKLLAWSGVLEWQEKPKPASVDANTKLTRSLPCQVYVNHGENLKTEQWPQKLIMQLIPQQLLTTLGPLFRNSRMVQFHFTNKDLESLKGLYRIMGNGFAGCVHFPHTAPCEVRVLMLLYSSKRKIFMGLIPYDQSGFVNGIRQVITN

Med25 AcID [4] = molecular target: T5, Med25 AcID (Homo sapiens, UniProt Q71SY5, K520R); test: Mass spectrometry; type: binding; conditions: Med25 K520R mutant
T5 sequence (Q71SY5 394-543 K520R): T4 sequence (Q71SY5 394-543 K519R) with R126K, K127R

Med25 AcID [5] = molecular target: T6, Med25 AcID (Homo sapiens, UniProt Q71SY5); test: Mass spectrometry; type: binding; conditions: mass spectrometry
T6 sequence (Q71SY5 389-543 limits assumed): T3 sequence (Q71SY5 389-543 limits assumed)

Med25 ATF6α = molecular target: T7, Med25 ATF6α (Homo sapiens, UniProt Q71SY5); test: Fluorescence polarization inhibition of Med25 ATF6α interaction; conditions: H2 binding surface
T7 sequence (Q71SY5 389-543 limits assumed): T3 sequence (Q71SY5 389-543 limits assumed)

Med25 ETV5 complex [6] = molecular target: T2, Med25 ETV5 complex; test: Co-immunoprecipitation of ETV5 with Med25 in VARI068 cells; type: cell-based
Method in brief: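 Cells were treated with test compound. ETV5 was co-immunoprecipitated with Med25 and detected by Western blot.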

MMP2 transcript = test: qPCR analysis of MMP2 transcript levels in VARI068 cells; type: cell-based; conditions: normalized to RPL19
Method in brief: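 Test compound- or vehicle-treated cells were assayed by qPCR for MMP2 transcript, normalized to reference gene RPL19. Runs were technical triplicates in biological duplicate and averaged.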

Med25 AcID ETV5 = molecular target: T8, Med25 AcID ETV5 (Homo sapiens, UniProt Q71SY5); test: Fluorescence polarization inhibition of Med25 AcID ETV5 interaction; conditions: H1 binding surface
T8 sequence (Q71SY5 389-543 limits assumed): T3 sequence (Q71SY5 389-543 limits assumed)

IBiD ACTR = IBiD ACTR (Homo sapiens, UniProt Q92793); type: binding

thermal stabilization of endogenous Med25 (full-length Med25): stabilizes endogenous Med25 protein
time at which significant inhibition was observed ([2]; time-course experiment): 5 min
reduction in mass abundance of the +1 covalent adduct (Med25 AcID [3]): 53%
reduction in mass abundance of the NA covalent adduct (Med25 AcID [4]): 22%
inhibition of Med25 PPI with ATF6α (Med25 ATF6α): inhibits
formation of Med25 ETV5 complex (Med25 ETV5 complex [6]): blocks the Med25 ETV5 complex
inhibition of Med25 PPI with ETV5 (Med25 AcID ETV5): inhibits
IC50 (IBiD ACTR): > 250 µM
Compound: Cc1cc(O)c(C=O)c2c1C(=O)Oc1c(C)c(O)c3c(c1O2)C(O)OC3=O (centres unmarked) [NA, norstictic acid]
synergy with lapatinib (MDA-MB-231 cells): strong synergy was observed
formation of Med25 ETV5 complex (Med25 ETV5 complex [1]): blocks the formation of the Med25 ETV5 complex
covalent adduct formation with Med25 AcID (Med25 AcID [5]): concentration-dependent covalent adduct(s)
MMP2 transcript levels relative to vehicle (MMP2 transcript): substantial downregulation of MMP2

IC50 [2]: 3.9 ± 0.3 µM
Compound: COc1cc(C(=O)O)c2c(c1C)OC(=O)c1c(C)cc(O)c(C=O)c1O2 [PA, psoromic acid]

IC50 [2]: > 250 µM
Compound: COc1cc(C)c2c(c1C=O)Oc1c(c(C)c(O)c3c1C(O)OC3=O)OC2=O (centres unmarked) [Stictic acid]

Compound: COc1cc(C)c(C(=O)Oc2cc(C)c(C(=O)O)c(O)c2C)c(O)c1C=O [baeomycesic acid]
covalent adduct formation with Med25 AcID (Med25 AcID [5]): covalent adducts with Med25 were observed

impact on binding of activators to Med25 AcID [2]: does not impact binding of activators
covalent adduct formation with Med25 AcID (Med25 AcID [5]): efficiently labels Med25 AcID
Compound: O=Cc1ccccc1O [salicylaldehyde]
